pIC50: −log10 of the molar value. In brackets after ≈: the same amount, converted by molar mass.
What was measured:
Mus musculus = test: Toxicity in BALB nu/nu mouse xenografted with human HCT116 cells assessed as body weight change at 0.3 mg/kg to 30 mg/kg, po qd for 11 days measured twice per week; type: organism-based, HCT-116; conditions: in vivo, 264 h
HCT-116 [1] = test: Antitumor activity against human HCT116 cells xenografted in BALB-nu/nu mouse assessed as tumor growth inhibition at 30 mg/kg, po qd for 11 days measured twice per week relative to control; type: functional; conditions: HCT-116, 264 h, read-out: TGI
In short: (§1)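 HCT116 cells implanted subcutaneously in right flank of BALB-nu/nu mice; tumours allowed to establish before dosing. Sodium salt given orally once daily for 11 days (day 0 to day 10). Tumour size measured twice weekly; mean SD, n = 4.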

[2] = Half life in cynomolgus monkey at 2.5 mg/kg, iv by LC-MS/MS analysis; conditions: in vivo
[3] = Clearance in rat at 5 mg/kg, iv and 10 mg/kg, po by LC-MS/MS analysis; type: ADME, organism-based; conditions: in vivo
In short: (§2)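 Sodium salt dosed intravenously and orally in mouse (10/20 mg/kg), rat (5.0/10 mg/kg) and monkey (2.5/5.0 mg/kg iv/po), vehicle 5% DMSO/5% Cremophor EL/15% PEG400/15% HPCD/60% water. AUC_inf from oral dosing, t1/2 from iv dosing, clearance and oral bioavailability from paired iv/po data.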

HCT-116 [4] = test: Antitumor activity against human HCT116 cells xenografted in BALB-nu/nu mouse administered orally qd for 11 days; type: functional; conditions: HCT-116, po, 264 h; in short: as §1
[5] = Oral bioavailability in rat at 10 mg/kg by LC-MS/MS analysis; type: ADME, organism-based; conditions: in vivo; in short: as §2
[6] = AUC (infinity) in cynomolgus monkey at 5 mg/kg, po by LC-MS/MS analysis; type: ADME, organism-based, Macaca fascicularis; set-up: dose 5 mg/kg, route oral, time infinity; conditions: plasma; in short: as §2
[7] = Clearance in BALB-nu/nu mouse at 10 mg/kg, iv and 20 mg/kg, po by LC-MS/MS analysis; type: ADME, organism-based; conditions: in vivo; in short: as §2
[8] = AUC (infinity) in rat at 10 mg/kg, po by LC-MS/MS analysis; type: ADME, organism-based; set-up: time infinity, dose 10 mg/kg, route oral; conditions: plasma; in short: as §2
[9] = Oral bioavailability in BALB-nu/nu mouse at 20 mg/kg by LC-MS/MS analysis; type: ADME, organism-based; conditions: in vivo; in short: as §2
[10] = Clearance in cynomolgus monkey at 2.5 mg/kg, iv and 5 mg/kg, po by LC-MS/MS analysis; type: ADME, organism-based, Macaca fascicularis; conditions: in vivo; in short: as §2
[11] = Half life in BALB-nu/nu mouse at 10 mg/kg, iv by LC-MS/MS analysis; type: ADME, organism-based; set-up: dose 10 mg/kg, route intravenous; conditions: in vivo; in short: as §2
[12] = Half life in rat at 5 mg/kg, iv by LC-MS/MS analysis; type: ADME, organism-based; set-up: dose 5 mg/kg, route intravenous; conditions: in vivo; in short: as §2
[13] = Oral bioavailability in cynomolgus monkey at 5 mg/kg by LC-MS/MS analysis; type: ADME, organism-based, Macaca fascicularis; conditions: in vivo; in short: as §2
[14] = AUC (infinity) in BALB-nu/nu mouse at 20 mg/kg, po by LC-MS/MS analysis; type: ADME, organism-based; set-up: time infinity, dose 20 mg/kg, route oral; conditions: plasma; in short: as §2
[15] = AUC (0 to 24 hrs) in BALB-nu/nu mouse at 50 mg/kg, po by LC-MS/MS analysis; type: ADME, organism-based; set-up: time < 24 hr, dose 50 mg/kg, route oral; conditions: plasma
[16] = biological target: Dual specificity mitogen-activated protein kinase kinase 1 (Homo sapiens, UniProt Q02750); test: Inhibition of MEK1 (unknown origin) assessed as phosphorylation of Erk2 preincubated for 30 mins followed by FAM-Erktide addition measured after 60 mins by IMAP fluorescence polarization assay
Sequence of Dual specificity mitogen-activated protein kinase kinase 1 (Q02750 whole entry): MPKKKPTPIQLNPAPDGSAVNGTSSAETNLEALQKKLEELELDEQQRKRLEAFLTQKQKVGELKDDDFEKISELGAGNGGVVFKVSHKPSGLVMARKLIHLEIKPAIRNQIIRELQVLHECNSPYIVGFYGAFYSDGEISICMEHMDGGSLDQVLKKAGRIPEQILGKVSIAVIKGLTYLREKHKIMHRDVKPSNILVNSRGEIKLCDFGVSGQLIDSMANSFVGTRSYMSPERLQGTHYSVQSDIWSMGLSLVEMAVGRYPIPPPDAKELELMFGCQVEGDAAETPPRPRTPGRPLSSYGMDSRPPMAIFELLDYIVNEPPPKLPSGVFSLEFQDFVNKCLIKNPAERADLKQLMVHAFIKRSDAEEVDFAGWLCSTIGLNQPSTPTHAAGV

[17] = Solubility of the compound in fasted state simulated intestinal fluid measured after overnight incubation by UV-HPLC analysis; type: ADME
Liver microsome = test: Clearance in human liver microsomes at 5 uM by LC-MS/MS analysis; type: ADME
[18] = Oral bioavailability in mouse; type: ADME, organism-based; conditions: in vivo
In short: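 Mice received the sodium salt at 10 mg/kg iv and 20 mg/kg po, in a vehicle of 5% DMSO/5% Cremophor EL/15% PEG400/15% HPCD/60% water. Bioavailability was derived from the iv and po exposure.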

[19] = Permeability of the compound at pH 6.5 by PAMPA; type: ADME; conditions: read-out: permeability
HCT-116 [20] = test: Antiproliferative activity against human HCT116 cells assessed as cell viability after 96 hrs by cell counting kit-8 assay; type: functional, cell-based; conditions: HCT-116, 96 h
[21] = biological target: RAF proto-oncogene serine/threonine-protein kinase (Homo sapiens, UniProt P04049); test: Inhibition of C-Raf (unknown origin) assessed as phosphorylation of MEK1 after 45 mins by TR-FRET assay
Sequence of RAF proto-oncogene serine/threonine-protein kinase (P04049 whole entry): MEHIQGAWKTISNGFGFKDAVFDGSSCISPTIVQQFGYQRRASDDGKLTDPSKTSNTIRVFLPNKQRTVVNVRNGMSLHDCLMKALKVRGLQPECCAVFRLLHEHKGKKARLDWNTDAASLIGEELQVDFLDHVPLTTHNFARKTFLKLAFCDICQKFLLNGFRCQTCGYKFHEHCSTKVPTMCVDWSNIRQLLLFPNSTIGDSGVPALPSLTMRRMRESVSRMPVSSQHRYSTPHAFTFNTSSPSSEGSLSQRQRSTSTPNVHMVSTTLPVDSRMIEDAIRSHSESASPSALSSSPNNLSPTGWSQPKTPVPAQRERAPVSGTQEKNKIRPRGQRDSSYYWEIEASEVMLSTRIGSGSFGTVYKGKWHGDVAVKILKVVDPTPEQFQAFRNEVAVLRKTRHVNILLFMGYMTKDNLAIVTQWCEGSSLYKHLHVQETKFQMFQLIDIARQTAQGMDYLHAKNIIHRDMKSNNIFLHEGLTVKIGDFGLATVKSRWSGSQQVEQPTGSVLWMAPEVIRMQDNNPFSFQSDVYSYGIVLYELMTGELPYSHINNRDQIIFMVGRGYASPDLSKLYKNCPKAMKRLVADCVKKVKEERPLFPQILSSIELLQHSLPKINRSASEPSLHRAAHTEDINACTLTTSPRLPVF

[22] = AUC (0 to 24 hrs) in BALB-nu/nu mouse at 100 mg/kg, po by LC-MS/MS analysis; type: ADME, organism-based; set-up: time < 24 hr, dose 100 mg/kg, route oral; conditions: plasma
In short: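 Mice received a single oral dose of 100 mg/kg, formulated as a solution in 5% DMSO, 5% Cremophor EL, 15% PEG400, 15% HPCD and 60% water. Plasma exposure was evaluated over 24 h.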

hERG (KCNH2) = hERG (KCNH2) (Homo sapiens, UniProt Q12809); test: Inhibition of human ERG expressed in CHO cells at 10 uM by patch clamp assay relative to control; type: cell-based; conditions: CHO cells expressing human ERG
Sequence of hERG (KCNH2) (Q12809 whole entry): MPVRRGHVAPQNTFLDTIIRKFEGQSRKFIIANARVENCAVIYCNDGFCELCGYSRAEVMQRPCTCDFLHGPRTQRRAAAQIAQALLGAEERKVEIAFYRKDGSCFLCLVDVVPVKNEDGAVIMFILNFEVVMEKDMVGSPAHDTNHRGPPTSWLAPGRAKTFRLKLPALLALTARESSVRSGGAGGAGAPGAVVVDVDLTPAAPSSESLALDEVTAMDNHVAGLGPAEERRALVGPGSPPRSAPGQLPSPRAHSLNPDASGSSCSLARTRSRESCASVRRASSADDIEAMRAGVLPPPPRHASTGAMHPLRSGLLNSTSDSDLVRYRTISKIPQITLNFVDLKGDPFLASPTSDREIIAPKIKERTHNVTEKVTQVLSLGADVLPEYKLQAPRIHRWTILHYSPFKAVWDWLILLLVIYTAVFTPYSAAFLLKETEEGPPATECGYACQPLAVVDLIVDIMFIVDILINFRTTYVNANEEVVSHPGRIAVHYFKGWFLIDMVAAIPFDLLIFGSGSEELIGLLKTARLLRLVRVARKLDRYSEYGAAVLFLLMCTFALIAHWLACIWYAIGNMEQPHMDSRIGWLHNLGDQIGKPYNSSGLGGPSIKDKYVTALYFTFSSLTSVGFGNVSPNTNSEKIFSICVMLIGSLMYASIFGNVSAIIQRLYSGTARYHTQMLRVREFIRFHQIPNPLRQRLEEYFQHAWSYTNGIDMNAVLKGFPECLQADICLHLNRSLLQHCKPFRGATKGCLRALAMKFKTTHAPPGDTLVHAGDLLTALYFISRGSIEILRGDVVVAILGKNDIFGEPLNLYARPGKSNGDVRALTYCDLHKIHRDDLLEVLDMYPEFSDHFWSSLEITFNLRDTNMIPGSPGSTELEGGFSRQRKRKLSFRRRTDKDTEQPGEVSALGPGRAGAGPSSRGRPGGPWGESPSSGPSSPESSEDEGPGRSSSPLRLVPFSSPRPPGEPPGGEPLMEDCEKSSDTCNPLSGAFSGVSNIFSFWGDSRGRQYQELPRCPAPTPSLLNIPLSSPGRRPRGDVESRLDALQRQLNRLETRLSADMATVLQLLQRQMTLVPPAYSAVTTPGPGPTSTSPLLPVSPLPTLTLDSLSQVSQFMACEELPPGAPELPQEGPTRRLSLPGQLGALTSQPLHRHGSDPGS

Row | Compound | pIC50 [16] | solubility [17] [µg/mL] | CLH (Liver microsome) [µL/min/mg] | Papp [19] [×10⁻⁶ cm/s] | pIC50 (HCT-116 [20]) | pIC50 [21] | AUC(0-t) at 24 h [22] [µM·h] | further results
1 | CNS(=O)(=O)[N-]c1cccc(Cc2c(C)c3ccc(Oc4ncccn4)cc3oc2=O)c1F.[Na+] | – | – | – | – | – | – | – | Activity (Mus musculus): Non-toxic; inhibition in vivo at 30 mg/kg (HCT-116 [1]): 119%; half-life [2]: 2.9 h; clearance [3]: 6.6 mL/min/kg; ED50 (HCT-116 [4]): 1.4 mg/kg; bioavailability [5]: 84%; AUC(0-inf) [6]: 108 µM·h; clearance [7]: 6.8 mL/min/kg; AUC(0-inf) [8]: 43 µM·h; bioavailability [9]: 75%; clearance [10]: 0.9 mL/min/kg; half-life [11]: 4.8 h; half-life [12]: 1.3 h; bioavailability [13]: 59%; AUC(0-inf) [14]: 75 µM·h
2 | Cc1c(Cc2cccc([N-]S(N)(=O)=O)c2F)c(=O)oc2cc(OC(=O)N(C)C)ccc12.[Na+] | – | – | – | – | – | – | – | AUC(0-t) at 24 h [15]: 40 µM·h
3 | Cc1c(Cc2cccc(NS(N)(=O)=O)c2)c(=O)oc2cc(OC(=O)N(C)C)ccc12 | 6.64 | 32 (≈ 74.2 µM) | 6 | 6 | 7.02 | 6.28 | – | bioavailability [18]: 62%
4 | Cc1c(Cc2cc(NS(N)(=O)=O)ccc2F)c(=O)oc2cc(OC(=O)N(C)C)ccc12 | 6.03 | 9 (≈ 20 µM) | 6 | 5 | 6.02 | 6.08 | 176 | –
5 | Cc1c(Cc2cccc(NS(N)(=O)=O)c2)c(=O)oc2cc(OC(=O)N(C)C)c(F)cc12 | 6.96 | 114 (≈ 254 µM) | 6 | 5 | 7.06 | 6.74 | – | AUC(0-t) at 24 h [15]: 61 µM·h
6 | CN(C)C(=O)Oc1ccc2c(CF)c(Cc3cccc(NS(N)(=O)=O)c3)c(=O)oc2c1 | 7.22 | 14 (≈ 31.1 µM) | 7 | 4 | 6.70 | 6.66 | 84 | –
7 | CNS(=O)(=O)Nc1ccc(F)c(Cc2c(C)c3ccc(OC(=O)N(C)C)cc3oc2=O)c1 | 5.54 | 51 (≈ 110 µM) | 22 | 5 | 6.26 | 5.62 | 75 | –
8 | CNS(=O)(=O)Nc1cccc(Cc2c(C)c3cc(F)c(OC(=O)N(C)C)cc3oc2=O)c1 | 7.19 | 55 (≈ 119 µM) | 13 | 5 | 7.66 | – | 99 | –
9 | CNS(=O)(=O)Nc1cccc(Cc2c(CF)c3ccc(OC(=O)N(C)C)cc3oc2=O)c1 | 7.18 | 72 (≈ 155 µM) | 22 | 4 | 7.52 | 6.92 | 86 | –
10 | CNS(=O)(=O)Nc1cccc(Cc2c(C)c3ccc(Oc4ncccn4)cc3oc2=O)c1 | 6.09 | 29 (≈ 64.1 µM) | 20 | 6 | 6.72 | < 5.00 | 223 | –
11 | CNS(=O)(=O)Nc1cccc(Cc2c(C)c3ccc(Oc4ncccn4)cc3oc2=O)c1F | 7.01 | 13 (≈ 27.6 µM) | 7 | 6 | 7.77 | 7.64 | 425 | inhibition at 10 µM (hERG (KCNH2)): 25%
12 | CNS(=O)(=O)Nc1cccc(Cc2c(C)c3ccc(Oc4nccs4)cc3oc2=O)c1 | 7.23 | 9 (≈ 19.7 µM) | 24 | 2 | 6.80 | 5.82 | – | –
